Tests used:
Conditions in all cases: stereoisomer not certain
OR51D1 (Homo sapiens) = target: T1, OR51D1 (Homo sapiens) (UniProt Q8NGF3)
T1 sequence (whole entry): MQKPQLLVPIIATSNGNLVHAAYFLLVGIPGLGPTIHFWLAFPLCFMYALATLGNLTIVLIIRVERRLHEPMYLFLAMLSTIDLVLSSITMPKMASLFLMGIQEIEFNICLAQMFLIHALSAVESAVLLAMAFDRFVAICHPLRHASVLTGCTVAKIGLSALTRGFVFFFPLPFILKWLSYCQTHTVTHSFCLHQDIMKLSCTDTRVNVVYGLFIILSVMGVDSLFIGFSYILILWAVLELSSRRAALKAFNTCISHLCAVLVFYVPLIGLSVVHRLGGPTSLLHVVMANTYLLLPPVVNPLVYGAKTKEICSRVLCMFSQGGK
Procedure, shortened: (§1)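 Assay methods differ from source to source, frequently being transient luciferase assays in mammalian cell lines. For each receptor–molecule pair, the label responsive (active) applies when the original authors judged the measured signal statistically different from baseline, and non-responsive (inactive) applies otherwise.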

OR51E1 (Homo sapiens) = target: T2, OR51E1 (Homo sapiens) (UniProt Q8TCB6)
T2 sequence (whole entry): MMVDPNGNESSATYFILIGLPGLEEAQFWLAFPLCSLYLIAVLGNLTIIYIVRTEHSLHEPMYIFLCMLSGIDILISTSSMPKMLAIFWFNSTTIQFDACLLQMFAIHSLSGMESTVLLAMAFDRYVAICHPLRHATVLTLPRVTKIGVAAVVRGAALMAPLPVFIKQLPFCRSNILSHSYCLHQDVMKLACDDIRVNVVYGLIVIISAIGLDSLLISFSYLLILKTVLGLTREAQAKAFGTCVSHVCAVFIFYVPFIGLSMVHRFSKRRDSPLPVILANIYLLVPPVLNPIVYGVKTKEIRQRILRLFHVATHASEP
Procedure, shortened: as §1

OR51E2 (Homo sapiens) = target: T3, OR51E2 (Homo sapiens) (UniProt Q9H255)
T3 sequence (whole entry): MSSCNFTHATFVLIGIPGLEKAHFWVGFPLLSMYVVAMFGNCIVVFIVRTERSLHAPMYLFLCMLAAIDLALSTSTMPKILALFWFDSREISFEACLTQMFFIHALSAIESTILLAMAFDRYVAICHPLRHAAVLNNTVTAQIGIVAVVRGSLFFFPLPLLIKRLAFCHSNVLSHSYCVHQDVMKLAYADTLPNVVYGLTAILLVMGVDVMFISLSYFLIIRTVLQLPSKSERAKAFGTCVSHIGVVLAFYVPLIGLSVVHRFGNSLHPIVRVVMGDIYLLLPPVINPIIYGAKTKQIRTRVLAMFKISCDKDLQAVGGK
Procedure, shortened: as §1

OR51F2 (Homo sapiens) = target: T4, OR51F2 (Homo sapiens) (UniProt Q8NH61)
T4 sequence (whole entry): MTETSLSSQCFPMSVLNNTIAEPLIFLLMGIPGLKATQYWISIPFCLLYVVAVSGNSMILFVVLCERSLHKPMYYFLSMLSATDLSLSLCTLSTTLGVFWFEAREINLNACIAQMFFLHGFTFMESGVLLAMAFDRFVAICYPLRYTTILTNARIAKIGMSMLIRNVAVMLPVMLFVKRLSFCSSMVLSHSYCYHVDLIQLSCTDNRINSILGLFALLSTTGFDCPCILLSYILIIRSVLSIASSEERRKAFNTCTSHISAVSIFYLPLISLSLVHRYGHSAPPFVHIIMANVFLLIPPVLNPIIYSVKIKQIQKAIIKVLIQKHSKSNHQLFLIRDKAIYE
Procedure, shortened: as §1

OR51G1 (Homo sapiens) = target: T5, OR51G1 (Homo sapiens) (UniProt Q8NGK1)
T5 sequence (whole entry): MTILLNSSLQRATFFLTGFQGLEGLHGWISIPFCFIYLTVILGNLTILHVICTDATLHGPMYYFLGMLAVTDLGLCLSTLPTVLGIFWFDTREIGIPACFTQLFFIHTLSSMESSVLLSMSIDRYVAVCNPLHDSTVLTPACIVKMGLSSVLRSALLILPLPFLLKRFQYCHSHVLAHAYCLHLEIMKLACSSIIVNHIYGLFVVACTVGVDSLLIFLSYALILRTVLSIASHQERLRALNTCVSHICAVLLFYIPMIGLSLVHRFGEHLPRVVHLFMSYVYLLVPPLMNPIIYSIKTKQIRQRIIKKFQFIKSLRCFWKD
Procedure, shortened: as §1

OR51G2 (Homo sapiens) = target: T6, OR51G2 (Homo sapiens) (UniProt Q8NGK0)
T6 sequence (whole entry): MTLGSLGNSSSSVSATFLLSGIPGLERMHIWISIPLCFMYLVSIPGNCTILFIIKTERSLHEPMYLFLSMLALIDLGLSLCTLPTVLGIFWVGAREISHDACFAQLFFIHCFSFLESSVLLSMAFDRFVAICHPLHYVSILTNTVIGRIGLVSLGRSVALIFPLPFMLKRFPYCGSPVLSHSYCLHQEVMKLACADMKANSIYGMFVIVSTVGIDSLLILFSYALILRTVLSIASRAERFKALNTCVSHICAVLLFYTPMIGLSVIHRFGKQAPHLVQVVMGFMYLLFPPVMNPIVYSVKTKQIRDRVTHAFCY
Procedure, shortened: as §1

OR51I1 (Homo sapiens) = target: T7, OR51I1 (Homo sapiens) (UniProt Q9H343)
T7 sequence (whole entry): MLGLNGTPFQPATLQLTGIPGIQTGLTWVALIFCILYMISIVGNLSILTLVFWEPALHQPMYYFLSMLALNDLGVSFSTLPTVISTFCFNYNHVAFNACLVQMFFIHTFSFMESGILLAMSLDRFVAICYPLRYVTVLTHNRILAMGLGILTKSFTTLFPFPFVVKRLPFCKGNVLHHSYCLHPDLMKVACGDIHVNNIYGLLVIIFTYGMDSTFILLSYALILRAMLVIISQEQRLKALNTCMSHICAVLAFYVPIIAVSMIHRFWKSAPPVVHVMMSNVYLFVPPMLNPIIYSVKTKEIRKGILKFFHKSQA
Procedure, shortened: as §1

OR51I2 (Homo sapiens) = target: T8, OR51I2 (Homo sapiens) (UniProt Q9H344)
T8 sequence (whole entry): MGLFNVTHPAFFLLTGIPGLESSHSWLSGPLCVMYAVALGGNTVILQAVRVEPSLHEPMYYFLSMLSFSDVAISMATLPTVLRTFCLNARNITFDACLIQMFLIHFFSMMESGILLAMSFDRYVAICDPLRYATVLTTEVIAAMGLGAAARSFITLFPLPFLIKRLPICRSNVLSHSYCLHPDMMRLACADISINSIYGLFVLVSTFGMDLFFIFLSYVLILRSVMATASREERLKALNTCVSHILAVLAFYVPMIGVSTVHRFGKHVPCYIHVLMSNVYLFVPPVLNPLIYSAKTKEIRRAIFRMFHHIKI
Procedure, shortened: as §1

OR51J1 (Homo sapiens) = target: T9, OR51J1 (Homo sapiens) (UniProt Q9H342)
T9 sequence (whole entry): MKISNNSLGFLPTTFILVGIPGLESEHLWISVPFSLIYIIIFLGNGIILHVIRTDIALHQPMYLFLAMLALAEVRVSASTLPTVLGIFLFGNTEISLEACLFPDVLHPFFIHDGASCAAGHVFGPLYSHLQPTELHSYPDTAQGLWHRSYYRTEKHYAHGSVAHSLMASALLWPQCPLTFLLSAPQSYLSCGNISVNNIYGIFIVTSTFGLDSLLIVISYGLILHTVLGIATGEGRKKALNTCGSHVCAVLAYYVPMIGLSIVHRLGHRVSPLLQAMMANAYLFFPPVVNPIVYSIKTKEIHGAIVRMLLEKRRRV
Procedure, shortened: as §1

OR51L1 (Homo sapiens) = target: T10, OR51L1 (Homo sapiens) (UniProt Q8NGJ5)
T10 sequence (whole entry): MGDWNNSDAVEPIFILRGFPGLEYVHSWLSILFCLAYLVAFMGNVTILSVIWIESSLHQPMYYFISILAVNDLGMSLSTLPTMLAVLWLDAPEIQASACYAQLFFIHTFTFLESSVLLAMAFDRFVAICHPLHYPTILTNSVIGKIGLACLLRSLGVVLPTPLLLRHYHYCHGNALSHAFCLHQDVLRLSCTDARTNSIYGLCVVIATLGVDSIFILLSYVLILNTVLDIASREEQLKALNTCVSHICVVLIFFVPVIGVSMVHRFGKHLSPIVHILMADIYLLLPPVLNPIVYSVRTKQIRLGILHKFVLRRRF
Procedure, shortened: as §1

OR51M1 (Homo sapiens) = target: T11, OR51M1 (Homo sapiens) (UniProt Q9H341)
T11 sequence (whole entry): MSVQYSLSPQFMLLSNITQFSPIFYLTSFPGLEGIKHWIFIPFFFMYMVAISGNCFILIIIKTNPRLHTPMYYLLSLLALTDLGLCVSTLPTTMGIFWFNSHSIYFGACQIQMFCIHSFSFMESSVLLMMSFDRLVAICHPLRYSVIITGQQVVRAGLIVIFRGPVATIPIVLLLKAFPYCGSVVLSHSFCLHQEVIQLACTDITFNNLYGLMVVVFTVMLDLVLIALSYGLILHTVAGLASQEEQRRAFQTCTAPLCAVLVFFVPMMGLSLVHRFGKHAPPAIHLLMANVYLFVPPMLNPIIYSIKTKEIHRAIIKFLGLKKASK
Procedure, shortened: as §1

OR51Q1 (Homo sapiens) = target: T12, OR51Q1 (Homo sapiens) (UniProt Q8NH59)
T12 sequence (whole entry): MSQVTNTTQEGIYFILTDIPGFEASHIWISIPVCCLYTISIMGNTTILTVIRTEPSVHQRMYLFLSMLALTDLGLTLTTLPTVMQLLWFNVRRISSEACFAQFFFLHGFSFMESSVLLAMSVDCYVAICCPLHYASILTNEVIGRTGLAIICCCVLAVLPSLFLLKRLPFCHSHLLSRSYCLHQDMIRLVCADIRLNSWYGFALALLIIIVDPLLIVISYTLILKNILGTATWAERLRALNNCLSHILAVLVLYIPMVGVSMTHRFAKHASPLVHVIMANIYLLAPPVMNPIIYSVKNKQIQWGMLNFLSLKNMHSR
Procedure, shortened: as §1

OR51S1 (Homo sapiens) = target: T13, OR51S1 (Homo sapiens) (UniProt Q8NGJ8)
T13 sequence (whole entry): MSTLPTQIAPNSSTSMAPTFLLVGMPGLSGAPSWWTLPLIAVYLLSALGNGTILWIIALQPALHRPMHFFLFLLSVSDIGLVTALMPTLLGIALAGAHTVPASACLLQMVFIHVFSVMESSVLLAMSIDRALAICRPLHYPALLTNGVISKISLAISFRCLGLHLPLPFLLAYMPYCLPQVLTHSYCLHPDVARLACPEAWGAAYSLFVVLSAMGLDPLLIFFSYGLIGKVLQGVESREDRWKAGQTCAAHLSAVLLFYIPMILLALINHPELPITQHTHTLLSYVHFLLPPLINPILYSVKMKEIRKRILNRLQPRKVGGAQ
Procedure, shortened: as §1

OR51V1 (Homo sapiens) = target: T14, OR51V1 (Homo sapiens) (UniProt Q9H2C8)
T14 sequence (whole entry): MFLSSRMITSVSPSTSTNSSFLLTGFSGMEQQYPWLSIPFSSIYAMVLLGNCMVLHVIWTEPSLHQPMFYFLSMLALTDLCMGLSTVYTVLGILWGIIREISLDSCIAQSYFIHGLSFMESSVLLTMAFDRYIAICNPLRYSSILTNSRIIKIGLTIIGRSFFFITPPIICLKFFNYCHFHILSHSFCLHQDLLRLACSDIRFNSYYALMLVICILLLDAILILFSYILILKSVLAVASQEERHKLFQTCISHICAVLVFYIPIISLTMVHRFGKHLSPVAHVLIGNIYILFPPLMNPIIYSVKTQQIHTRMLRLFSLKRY
Procedure, shortened: as §1

OR52A1 (Homo sapiens) = target: T15, OR52A1 (Homo sapiens) (UniProt Q9UKL2)
T15 sequence (whole entry): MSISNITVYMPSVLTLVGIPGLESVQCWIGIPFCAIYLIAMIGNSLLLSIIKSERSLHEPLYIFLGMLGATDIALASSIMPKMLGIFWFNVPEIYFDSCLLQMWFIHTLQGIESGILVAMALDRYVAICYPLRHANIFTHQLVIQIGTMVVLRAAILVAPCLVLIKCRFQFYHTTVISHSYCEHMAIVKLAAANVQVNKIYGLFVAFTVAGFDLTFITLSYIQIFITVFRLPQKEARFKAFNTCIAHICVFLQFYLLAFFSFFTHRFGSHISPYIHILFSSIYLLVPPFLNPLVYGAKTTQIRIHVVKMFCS
Procedure, shortened: as §1

Measured: odorant receptor agonist call

CCC1OC(C)=C(O)C1=O (stereo not given)
inactive: all assays above
